The values below come from ChEMBL document CHEMBL1157912, “Impact of nature and length of linker incorporated in agonists on toll-like receptor 9-mediated immune responses” (J Med Chem, 2010).

For assay [1], the target named is T1, Toll-like receptor 9 (Homo sapiens) (UniProt Q9NR96).
T1 sequence (whole entry): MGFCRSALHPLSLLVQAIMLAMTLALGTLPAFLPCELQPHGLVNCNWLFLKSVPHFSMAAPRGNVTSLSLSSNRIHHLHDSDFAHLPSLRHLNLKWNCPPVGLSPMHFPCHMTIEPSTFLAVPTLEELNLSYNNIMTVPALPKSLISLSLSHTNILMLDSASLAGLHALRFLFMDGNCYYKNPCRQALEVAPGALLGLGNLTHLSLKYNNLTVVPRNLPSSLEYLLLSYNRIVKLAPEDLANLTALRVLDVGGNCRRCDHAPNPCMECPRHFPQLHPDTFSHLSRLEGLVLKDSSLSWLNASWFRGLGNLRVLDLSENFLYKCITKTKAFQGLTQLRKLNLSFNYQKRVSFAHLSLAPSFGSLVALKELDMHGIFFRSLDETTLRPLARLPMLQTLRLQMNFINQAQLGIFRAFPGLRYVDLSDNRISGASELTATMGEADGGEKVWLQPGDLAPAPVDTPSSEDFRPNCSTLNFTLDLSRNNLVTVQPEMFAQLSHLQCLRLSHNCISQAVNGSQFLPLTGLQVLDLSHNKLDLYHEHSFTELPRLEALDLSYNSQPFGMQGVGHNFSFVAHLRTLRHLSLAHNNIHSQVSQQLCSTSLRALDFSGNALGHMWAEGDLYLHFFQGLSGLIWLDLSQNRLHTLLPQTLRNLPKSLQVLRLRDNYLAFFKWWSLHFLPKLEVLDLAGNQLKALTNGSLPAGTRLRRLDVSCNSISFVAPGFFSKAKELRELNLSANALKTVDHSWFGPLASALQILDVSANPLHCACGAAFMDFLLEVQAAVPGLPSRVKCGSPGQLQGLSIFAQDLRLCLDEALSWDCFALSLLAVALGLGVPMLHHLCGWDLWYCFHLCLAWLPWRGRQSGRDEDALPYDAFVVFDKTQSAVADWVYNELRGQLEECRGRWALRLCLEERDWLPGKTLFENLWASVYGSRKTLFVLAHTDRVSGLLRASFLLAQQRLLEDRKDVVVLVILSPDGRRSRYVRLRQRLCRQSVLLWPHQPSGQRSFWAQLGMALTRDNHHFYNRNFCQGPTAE
Put plainly: Induction of TLR9-mediated immune stimulation in human PBMC assessed as IL1Ralpha production at 10 ug/ml after 24 hrs by luminex multiplex assay (RVb = 0.12 +/- 0.03 ng/ml).

The target of assay [2] is T1, Toll-like receptor 9 (Homo sapiens). Put plainly: Induction of TLR9-mediated immune stimulation in human PBMC assessed as MIP1beta production at 2 ug/ml after 24 hrs by luminex multiplex assay (RVb = 0.03 +/- 0.02 ng/ml).
In assay [3] the target is T2, Toll-like receptor 9 (Mus musculus) (UniProt Q9EQU3).
T2 sequence (whole entry): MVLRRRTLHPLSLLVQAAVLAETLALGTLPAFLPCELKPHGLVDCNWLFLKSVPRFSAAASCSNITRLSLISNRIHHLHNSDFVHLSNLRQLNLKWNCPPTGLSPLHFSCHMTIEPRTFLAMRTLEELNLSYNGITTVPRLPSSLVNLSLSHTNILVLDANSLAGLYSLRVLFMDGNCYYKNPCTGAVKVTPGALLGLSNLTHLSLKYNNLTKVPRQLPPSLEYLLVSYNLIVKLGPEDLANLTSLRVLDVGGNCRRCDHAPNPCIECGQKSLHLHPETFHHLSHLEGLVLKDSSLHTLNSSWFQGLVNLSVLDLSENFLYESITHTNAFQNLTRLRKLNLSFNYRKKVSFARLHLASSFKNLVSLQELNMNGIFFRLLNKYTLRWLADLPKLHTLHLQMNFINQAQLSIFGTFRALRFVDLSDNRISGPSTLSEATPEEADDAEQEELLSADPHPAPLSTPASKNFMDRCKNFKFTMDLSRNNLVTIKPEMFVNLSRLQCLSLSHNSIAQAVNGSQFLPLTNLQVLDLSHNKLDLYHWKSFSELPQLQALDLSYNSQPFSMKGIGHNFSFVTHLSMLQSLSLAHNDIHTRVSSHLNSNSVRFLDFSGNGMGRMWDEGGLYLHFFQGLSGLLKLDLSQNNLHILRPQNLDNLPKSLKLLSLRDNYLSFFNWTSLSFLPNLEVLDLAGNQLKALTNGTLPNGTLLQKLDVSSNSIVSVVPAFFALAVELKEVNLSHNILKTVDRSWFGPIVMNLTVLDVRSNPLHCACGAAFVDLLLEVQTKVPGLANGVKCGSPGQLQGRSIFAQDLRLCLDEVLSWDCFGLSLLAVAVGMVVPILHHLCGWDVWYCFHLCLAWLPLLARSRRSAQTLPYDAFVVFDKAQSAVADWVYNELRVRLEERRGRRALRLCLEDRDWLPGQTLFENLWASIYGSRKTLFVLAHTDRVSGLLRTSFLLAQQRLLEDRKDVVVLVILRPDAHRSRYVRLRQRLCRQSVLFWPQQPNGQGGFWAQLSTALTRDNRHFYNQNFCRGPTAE
In words: Activation of mouse TLR9 expressed in HEK293 cells assessed as induction of NF-kappaB activity after 18 hrs by SEAP assay. In kind it is cell-based. In short, it runs like this:
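HEK293 cells stably expressing mouse TLR9 were grown in DMEM with 10% heat-inactivated FBS. At 80% confluence they were transiently transfected with a SEAP reporter plasmid (100 ng/well, lipofectamine) for 6 h. Medium was then replaced and agonists were added for 18 h. Supernatant SEAP was read with QuantiBlue substrate at 620-645 nm. Results are expressed as fold NF-κB activity over PBS control.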

Assay [4] deals with T1, Toll-like receptor 9 (Homo sapiens). In words: Induction of TLR9-mediated immune stimulation in human PBMC assessed as MCP1 production at 10 ug/ml after 24 hrs by luminex multiplex assay (RVb = 0.08 +/- 0.02 ng/ml).
Assay [5] has the same target. In words: Induction of TLR9-mediated immune stimulation in human PBMC assessed as MCP1 production at 2 ug/ml after 24 hrs by luminex multiplex assay (RVb = 0.08 +/- 0.02 ng/ml).
The target is the same in assay [6]. In words: Induction of TLR9-mediated immune stimulation in human PBMC assessed as RANTES production at 2 ug/ml after 24 hrs by luminex multiplex assay (RVb = 0.05 +/- 0.04 ng/ml).
For assay [7] the target is unchanged. Put plainly: Induction of TLR9-mediated immune stimulation in human PBMC assessed as IL2R production at 10 ug/ml after 24 hrs by luminex multiplex assay (RVb = 0.02 +/- 0.01 ng/ml).
Assay [8] shares this target. In words: Induction of TLR9-mediated immune stimulation in human PBMC assessed as MIP1beta production at 10 ug/ml after 24 hrs by luminex multiplex assay (RVb = 0.03 +/- 0.02 ng/ml).
The target of assay [9] is T2, Toll-like receptor 9 (Mus musculus). In words: Induction of TLR9-mediated IL12 production in C57BL/6 mouse spleen cells after 24 hrs by ELISA. In kind it is cell-based. In a few lines:
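C57BL/6 mouse spleen cells were cultured with agonists at 0.1, 0.3, 1, 3 and 10 μg/mL for 24 h. Secreted IL-12 and IL-6 in the supernatants were measured by ELISA. Values are averages of triplicate wells from one representative of at least two independent experiments.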

`Cc1cn([C@H]2C[C@H](OCCC(O)CCOP(=O)(S)O[C@H]3C[C@H](n4cc(C)c(=O)[nH]c4=O)O[C@@H]3COP(=O)(S)O[C@H]3[C@@H](O)[C@H](n4ccc(N)nc4=O)O[C@@H]3COP(=O)(S)O[C@H]3C[C@H](n4cc(C)c(=O)[nH]c4=O)O[C@@H]3COP(=O)(S)O[C@H]3C[C@H](n4cc(C)c(=O)[nH]c4=O)O[C@@H]3COP(=O)(S)O[C@H]3C[C@H](n4ccc5c(=O)[nH]c(N)nc54)O[C@@H]3COP(=O)(S)O[C@H]3[C@@H](O)[C@H](n4ccc(N)nc4=O)O[C@@H]3COP(=O)(S)O[C@H]3C[C@H](n4cc(C)c(=O)[nH]c4=O)O[C@@H]3COP(=O)(S)O[C@H]3[C@@H](O)[C@H](n4cnc5c(=O)[nH]c(N)nc54)O[C@@H]3COP(=O)(S)O[C@H]3C[C@H](n4cc(C)c(=O)[nH]c4=O)O[C@@H]3COP(=O)(S)O[C@H]3[C@@H](O)[C@H](n4ccc(N)nc4=O)O[C@@H]3COP(=O)(S)O[C@H]3C[C@H](n4cc(C)c(=O)[nH]c4=O)O[C@@H]3CO)[C@@H](COP(=O)(S)O[C@H]3[C@@H](O)[C@H](n4ccc(N)nc4=O)O[C@@H]3COP(=O)(S)O[C@H]3C[C@H](n4cc(C)c(=O)[nH]c4=O)O[C@@H]3COP(=O)(S)O[C@H]3C[C@H](n4cc(C)c(=O)[nH]c4=O)O[C@@H]3COP(=O)(S)O[C@H]3C[C@H](n4ccc5c(=O)[nH]c(N)nc54)O[C@@H]3COP(=O)(S)O[C@H]3[C@@H](O)[C@H](n4ccc(N)nc4=O)O[C@@H]3COP(=O)(S)O[C@H]3C[C@H](n4cc(C)c(=O)[nH]c4=O)O[C@@H]3COP(=O)(S)O[C@H]3[C@@H](O)[C@H](n4cnc5c(=O)[nH]c(N)nc54)O[C@@H]3COP(=O)(S)O[C@H]3C[C@H](n4cc(C)c(=O)[nH]c4=O)O[C@@H]3COP(=O)(S)O[C@H]3[C@@H](O)[C@H](n4ccc(N)nc4=O)O[C@@H]3COP(=O)(S)O[C@H]3C[C@H](n4cc(C)c(=O)[nH]c4=O)O[C@@H]3CO)O2)c(=O)[nH]c1=O` (stereo partly drawn): the Activity is 63 ng/mL in [1]; 0.12 ng/mL in [2]; “Dose-dependent effect” in assay [3]; 0.64 ng/mL in [4]; 0.25 ng/mL in assay [5]; 0.31 ng/mL in assay [6]. Also, the Activity in [7] was 0.12 ng/mL; in assay [8] it was 0.61 ng/mL; in assay [9], “Dose-dependent effect”.
In the case of `Cc1cn([C@H]2C[C@H](OCC[C@H](O)COP(=O)(S)O[C@H]3C[C@H](n4cc(C)c(=O)[nH]c4=O)O[C@@H]3COP(=O)(S)O[C@H]3[C@@H](O)[C@H](n4ccc(N)nc4=O)O[C@@H]3COP(=O)(S)O[C@H]3C[C@H](n4cc(C)c(=O)[nH]c4=O)O[C@@H]3COP(=O)(S)O[C@H]3C[C@H](n4cc(C)c(=O)[nH]c4=O)O[C@@H]3COP(=O)(S)O[C@H]3C[C@H](n4ccc5c(=O)[nH]c(N)nc54)O[C@@H]3COP(=O)(S)O[C@H]3[C@@H](O)[C@H](n4ccc(N)nc4=O)O[C@@H]3COP(=O)(S)O[C@H]3C[C@H](n4cc(C)c(=O)[nH]c4=O)O[C@@H]3COP(=O)(S)O[C@H]3[C@@H](O)[C@H](n4cnc5c(=O)[nH]c(N)nc54)O[C@@H]3COP(=O)(S)O[C@H]3C[C@H](n4cc(C)c(=O)[nH]c4=O)O[C@@H]3COP(=O)(S)O[C@H]3[C@@H](O)[C@H](n4ccc(N)nc4=O)O[C@@H]3COP(=O)(S)O[C@H]3C[C@H](n4cc(C)c(=O)[nH]c4=O)O[C@@H]3CO)[C@@H](COP(=O)(S)O[C@H]3[C@@H](O)[C@H](n4ccc(N)nc4=O)O[C@@H]3COP(=O)(S)O[C@H]3C[C@H](n4cc(C)c(=O)[nH]c4=O)O[C@@H]3COP(=O)(S)O[C@H]3C[C@H](n4cc(C)c(=O)[nH]c4=O)O[C@@H]3COP(=O)(S)O[C@H]3C[C@H](n4ccc5c(=O)[nH]c(N)nc54)O[C@@H]3COP(=O)(S)O[C@H]3[C@@H](O)[C@H](n4ccc(N)nc4=O)O[C@@H]3COP(=O)(S)O[C@H]3C[C@H](n4cc(C)c(=O)[nH]c4=O)O[C@@H]3COP(=O)(S)O[C@H]3[C@@H](O)[C@H](n4cnc5c(=O)[nH]c(N)nc54)O[C@@H]3COP(=O)(S)O[C@H]3C[C@H](n4cc(C)c(=O)[nH]c4=O)O[C@@H]3COP(=O)(S)O[C@H]3[C@@H](O)[C@H](n4ccc(N)nc4=O)O[C@@H]3COP(=O)(S)O[C@H]3C[C@H](n4cc(C)c(=O)[nH]c4=O)O[C@@H]3CO)O2)c(=O)[nH]c1=O` (stereo partly drawn), the Activity in assay [1] is 29.6 ng/mL; in assay [2] it was 0.81 ng/mL; in [3] it was “Dose-dependent effect”; in [4], 43.5 ng/mL; in assay [5] it was 13.2 ng/mL; in [6], 0.69 ng/mL. Besides, the Activity is 0.12 ng/mL in assay [7], 1.76 ng/mL in assay [8] and “Dose-dependent effect” in assay [9].
